Assays:
W4 (Rattus norvegicus) = experiment: Activation of alpha secretase assessed by sAPPalpha secretion in W4 cells relative to control; design: concentration or dose not given beside the values
[1] = molecular target: Protein kinase C alpha type (Homo sapiens, UniProt P17252); experiment: Displacement of [20-3H]PDBu from recombinant PKC alpha in presence of phosphatidylserine
Outline: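 Competition for bound [20-3H]phorbol 12,13-dibutyrate on recombinant PKC-α with phosphatidylserine present; IC50 obtained by fitting points to the theoretical competition curve, then converted to Ki.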

## CC(C)CC(C/C=C1\CC(CO)(COC(=O)C(C)(C)C)OC1=O)CC(C)C (configuration not stated)
W4 (Rattus norvegicus)
  Activity: 133%

## CC(C)CC(C/C=C1\CC(CO)(COC(=O)CC(C(C)C)C(C)C)OC1=O)CC(C)C (configuration not stated)
W4 (Rattus norvegicus)
  Activity: 225%

## CCCCCC(=O)OCC1(CO)C/C(=C\CC(CC(C)C)CC(C)C)C(=O)O1 (configuration not stated)
[1]
  Ki: 6.18 nM

## CC(C)CC(C/C=C1/C[C@@](CO)(COC(=O)C(C)(C)C)OC1=O)CC(C)C
[1]
  Ki: 1.45 nM
W4 (Rattus norvegicus)
  Activity: 209%

## CC(C)CC(C/C=C1/CC(CO)(COC(=O)CC(CC(C)C)CC(C)C)OC1=O)CC(C)C (configuration not stated)
[1]
  Ki: 6.88 nM

## CC(C)CC(C/C=C1/CC(/C=C/C(=O)OC(C)(C)C)(CO)OC1=O)CC(C)C (configuration not stated)
[1]
  Ki: 18 nM
W4 (Rattus norvegicus)
  Activity: 200%

## CCCCCCCC(=O)OCC1(CO)CC/C(=C\CC(CC(C)C)CC(C)C)C(=O)O1 (configuration not stated)
[1]
  Ki: 129 nM

## CC(C)CC(C/C=C1\CCC(CO)(COC(=O)C(C)(C)C)OC1=O)CC(C)C (configuration not stated)
[1]
  Ki: 48 nM

## CCCCCC(=O)OCC1(CO)CC/C(=C\CC(CC(C)C)CC(C)C)C(=O)O1 (configuration not stated)
[1]
  Ki: 147 nM

## CCCCCCCC(=O)OCC1(CO)C/C(=C/CC(CC(C)C)CC(C)C)C(=O)O1 (configuration not stated)
[1]
  Ki: 4.97 nM
W4 (Rattus norvegicus)
  Activity: 158%

## CC(C)=CCC1(CC=C(C)C)CC(CO)(COC(=O)C(C)(C)C)OC1=O (configuration not stated)
[1]
  Ki: 2100 nM

## CC(C)CC(C/C=C1/CCC(CO)(COC(=O)C(C)(C)C)OC1=O)CC(C)C (configuration not stated)
[1]
  Ki: 28 nM

## CCCC(=O)O[C@@H]1[C@@H](C)[C@@]2(O)[C@@H](C=C(CO)C[C@]3(O)C(=O)C(C)=C[C@@H]23)[C@@H]2C(C)(C)[C@]12OC(=O)CCC
W4 (Rattus norvegicus)
  Activity: 185%

## CC(C)CCC1(CCC(C)C)CC(CO)(COC(=O)C(C)(C)C)OC1=O (configuration not stated)
[1]
  Ki: 18300 nM

## CC(C)CC(C/C=C1\CC(CO)(COC(=O)c2ccccc2)OC1=O)CC(C)C (configuration not stated)
[1]
  Ki: 16.1 nM
W4 (Rattus norvegicus)
  Activity: 131%

## CC(C)CC(C/C=C1\CC(/C=C/C(=O)OC(C)(C)C)(CO)OC1=O)CC(C)C (configuration not stated)
[1]
  Ki: 173 nM

## CC(C)CC(C/C=C1/CC(CO)(COC(=O)c2ccccc2)OC1=O)CC(C)C (configuration not stated)
[1]
  Ki: 6.66 nM
W4 (Rattus norvegicus)
  Activity: 157%

## CCCCCC(=O)OCC1(CO)C/C(=C/CC(CC(C)C)CC(C)C)C(=O)O1 (configuration not stated)
[1]
  Ki: 3.78 nM

## CCCCCCCC(=O)OCC1(CO)C/C(=C\CC(CC(C)C)CC(C)C)C(=O)O1 (configuration not stated)
[1]
  Ki: 6.04 nM
W4 (Rattus norvegicus)
  Activity: 141%

## CC(C)CC(C/C=C1\CC(/C=C\C(=O)OC(C)(C)C)(CO)OC1=O)CC(C)C (configuration not stated)
[1]
  Ki: 21700 nM

## CC(C)CC(C/C=C1/CC(CO)(COC(=O)C(C)(C)C)OC1=O)CC(C)C (configuration not stated)
W4 (Rattus norvegicus)
  Activity: 177%

— ChEMBL document CHEMBL1139005, “Branched diacylglycerol-lactones as potent protein kinase C ligands and alpha-secretase activators” (J Med Chem, 2006)
